Results published in ChEMBL document CHEMBL2396577, “Design, synthesis and biological activity evaluation of desloratadine analogues as H1 receptor antagonists” (Bioorg Med Chem, 2013).

What was measured:
Ileum [1] = test: Toxicity in guinea pig ileum assessed as effect on acetylcholine-induced smooth muscle spasm at 0.2 ug/mL after 3 mins (reference value: 1.31 +/- 3.66%); assay type: tissue-based, Cavia porcellus; conditions: in vivo
Ileum [2] = test: Toxicity in guinea pig ileum assessed as effect on acetylcholine-induced smooth muscle spasm at 0.6 ug/mL after 3 mins (reference value: 1.31 +/- 3.66%); assay type: tissue-based, Cavia porcellus; conditions: in vivo
Ileum [3] = test: Toxicity in guinea pig ileum assessed as effect on acetylcholine-induced smooth muscle contraction at 0.2 ug/mL after 3 mins (reference value: 5.17 +/- 0.36 g); assay type: tissue-based, Cavia porcellus
Ileum [4] = test: Toxicity in guinea pig ileum assessed as effect on acetylcholine-induced smooth muscle contraction at 0.6 ug/mL after 3 mins (reference value: 5.17 +/- 0.36 g); assay type: tissue-based, Cavia porcellus
Mus musculus [5] = test: Toxicity in mouse assessed as effect on pentobarbital sodium-induced hypnotic effect measured as recovery of righting reflex at 100 mg/kg pretreated for 30 mins prior to pentobarbital sodium-challenge; assay type: organism-based; set-up: dose 100 mg/kg; conditions: in vivo
Mus musculus [6] = test: Toxicity in mouse assessed as effect on pentobarbital sodium-induced hypnotic effect measured as recovery of righting reflex at 50 mg/kg pretreated for 30 mins prior to pentobarbital sodium-challenge; assay type: organism-based; set-up: dose 50 mg/kg; conditions: in vivo
Mus musculus [7] = test: Toxicity in mouse assessed as effect on pentobarbital sodium-induced hypnotic effect measured as loss of righting reflex latency at 200 mg/kg pretreated for 30 mins prior to pentobarbital sodium-challenge; assay type: organism-based; set-up: dose 200 mg/kg; conditions: in vivo
Mus musculus [8] = test: Toxicity in mouse assessed as effect on pentobarbital sodium-induced hypnotic effect measured as loss of righting reflex latency at 50 mg/kg pretreated for 30 mins prior to pentobarbital sodium-challenge; assay type: organism-based; set-up: dose 50 mg/kg; conditions: in vivo
Mus musculus [9] = test: Toxicity in mouse assessed as change in body activity at 0.05 to 0.2 mg/kg measured for 7 days; assay type: organism-based; set-up: dose 0.05-0.2 mg/kg; conditions: in vivo, 168 h
In short: (§1)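 Groups of 10 received saline 10 mL/kg, desloratadine 1 mg/kg, or compound at a low dose (0.05 mg/kg) or high dose (0.2 mg/kg), all at a dosing volume of 10 mL/kg. Over the following seven days, mental state, body activity and abnormal signs were observed: sleep, excitement, irritability, convulsion, salivation and muscle tremor.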

Mus musculus [10] = test: Toxicity in mouse assessed as change in mental state at 0.05 to 0.2 mg/kg measured for 7 days; assay type: organism-based; set-up: dose 0.05-0.2 mg/kg; conditions: in vivo, 168 h; in short: as §1
Mus musculus [11] = test: Toxicity in mouse assessed as muscle tremor at 0.05 to 0.2 mg/kg measured for 7 days; assay type: organism-based, Muscle tissue; set-up: dose 0.05-0.2 mg/kg; conditions: in vivo, 168 h; in short: as §1
Mus musculus [12] = test: Toxicity in mouse assessed as salivation at 0.05 to 0.2 mg/kg measured for 7 days; assay type: organism-based; set-up: dose 0.05-0.2 mg/kg; conditions: in vivo, 168 h; in short: as §1
Mus musculus [13] = test: Toxicity in mouse assessed as irritability at 0.05 to 0.2 mg/kg measured for 7 days; assay type: organism-based; set-up: dose 0.05-0.2 mg/kg; conditions: in vivo, 168 h; in short: as §1
Mus musculus [14] = test: Toxicity in mouse assessed as convulsion at 0.05 to 0.2 mg/kg measured for 7 days; assay type: organism-based; set-up: dose 0.05-0.2 mg/kg; conditions: in vivo, 168 h; in short: as §1
Mus musculus [15] = test: Toxicity in mouse assessed as excitement at 0.05 to 0.2 mg/kg measured for 7 days; assay type: organism-based; set-up: dose 0.05-0.2 mg/kg; conditions: in vivo, 168 h; in short: as §1
Mus musculus [16] = test: Toxicity in mouse assessed as sleep abnormality at 0.05 to 0.2 mg/kg measured for 7 days; assay type: organism-based; set-up: dose 0.05-0.2 mg/kg; conditions: in vivo, 168 h; in short: as §1
Cavia porcellus [17] = test: Antiasthamatic activity in histamine-induced guinea pig asthma model assessed as prolongation of asthmogenic latent period at 0.01 mg/kg, ig pretreated for 60 mins prior to histamine-challenge (reference value: 127.10 +/- 40.46 seconds); assay type: functional; conditions: route intragastric
[18] = molecular target: Histamine H1 receptor (Cavia porcellus) (UniProt P31389); test: Antagonist activity at histamine H1 receptor in guinea pig ileum assessed as inhibition of histamine-induced smooth muscle spasm at 0.2 mg/mL after 3 mins (reference value: 1.27 +/- 5.65%); assay type: tissue-based; set-up: scale not given: the % may be the effect or the level left
Sequence of Histamine H1 receptor (Cavia porcellus) (P31389 whole entry): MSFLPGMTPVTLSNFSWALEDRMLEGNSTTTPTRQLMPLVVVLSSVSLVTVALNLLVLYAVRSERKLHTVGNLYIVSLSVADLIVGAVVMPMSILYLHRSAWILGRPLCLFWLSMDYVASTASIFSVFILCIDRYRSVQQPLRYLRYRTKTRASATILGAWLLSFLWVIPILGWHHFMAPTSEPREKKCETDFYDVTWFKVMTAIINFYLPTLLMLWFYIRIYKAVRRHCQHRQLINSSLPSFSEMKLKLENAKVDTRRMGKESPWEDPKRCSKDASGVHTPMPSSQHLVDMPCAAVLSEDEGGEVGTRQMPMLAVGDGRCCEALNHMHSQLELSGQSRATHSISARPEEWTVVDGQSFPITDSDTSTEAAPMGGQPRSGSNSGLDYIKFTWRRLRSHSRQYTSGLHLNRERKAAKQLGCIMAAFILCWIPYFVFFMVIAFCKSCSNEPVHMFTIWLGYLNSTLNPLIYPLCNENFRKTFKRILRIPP

[19] = molecular target: Histamine H1 receptor (Cavia porcellus) (UniProt P31389); test: Antagonist activity at histamine H1 receptor in guinea pig ileum assessed as inhibition of histamine-induced smooth muscle contraction at 0.2 mg/mL after 3 mins (reference value: 3.37 +/- 1.05 g); assay type: tissue-based
Ileum [20] = test: Toxicity in guinea pig ileum assessed as effect on acetylcholine-induced smooth muscle spasm at 1.4 ug/mL after 3 mins (reference value: 1.31 +/- 3.66%); assay type: tissue-based, Cavia porcellus; conditions: in vivo
Ileum [21] = test: Toxicity in guinea pig ileum assessed as effect on acetylcholine-induced smooth muscle spasm at 2 ug/mL after 3 mins (reference value: 1.31 +/- 3.66%); assay type: tissue-based, Cavia porcellus; conditions: in vivo
Ileum [22] = test: Toxicity in guinea pig ileum assessed as effect on acetylcholine-induced smooth muscle contraction at 1.4 ug/mL after 3 mins (reference value: 5.17 +/- 0.36 g); assay type: tissue-based, Cavia porcellus
Ileum [23] = test: Toxicity in guinea pig ileum assessed as effect on acetylcholine-induced smooth muscle contraction at 2 ug/mL after 3 mins (reference value: 5.17 +/- 0.36 g); assay type: tissue-based, Cavia porcellus
Mus musculus [24] = test: Toxicity in mouse assessed as effect on pentobarbital sodium-induced hypnotic effect measured as recovery of righting reflex at 1 mg/kg pretreated for 30 mins prior to pentobarbital sodium-challenge; assay type: organism-based; set-up: dose 1 mg/kg; conditions: in vivo
In short: (§2)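 Mice, 10 per group. Groups: saline, pentobarbital alone, pentobarbital plus desloratadine 1 mg/kg, pentobarbital plus test agent at 0.05 or 0.2 mg/kg. 30 min after dosing, 1% pentobarbital sodium given i.p. at 100 mg/kg (10 mL/kg). Latency to loss of righting reflex and time to its recovery recorded, in min.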

Cavia porcellus [25] = test: Antiasthamatic activity in histamine-induced guinea pig asthma model assessed as prolongation of asthmogenic latent period at 1 mg/kg, ig pretreated for 60 mins prior to histamine-challenge (reference value: 127.10 +/- 40.46 seconds); assay type: functional; conditions: route intragastric
Mus musculus [26] = test: Toxicity in mouse assessed as effect on pentobarbital sodium-induced hypnotic effect measured as loss of righting reflex latency at 1 mg/kg pretreated for 30 mins prior to pentobarbital sodium-challenge; assay type: organism-based; set-up: dose 1 mg/kg; conditions: in vivo; in short: as §2
Ileum [27] = test: Toxicity in guinea pig ileum assessed as effect on acetylcholine-induced smooth muscle spasm at 0.1 ug/mL after 3 mins (reference value: 1.31 +/- 3.66%); assay type: tissue-based, Cavia porcellus; conditions: in vivo
Ileum [28] = test: Toxicity in guinea pig ileum assessed as effect on acetylcholine-induced smooth muscle contraction at 0.1 ug/mL after 3 mins (reference value: 5.17 +/- 0.36 g); assay type: tissue-based, Cavia porcellus

Row | SMILES | Time (Mus musculus [5]) | Time (Mus musculus [6]) | Time (Mus musculus [7]) | Time (Mus musculus [8]) | Activity (Mus musculus [9]) | Activity (Mus musculus [10]) | Activity (Mus musculus [11]) | Activity (Mus musculus [12]) | Activity (Mus musculus [13]) | Activity (Mus musculus [14]) | Activity (Mus musculus [15]) | Activity (Mus musculus [16]) | Time (Cavia porcellus [17]) | Activity [18] | Activity [19] | further results
1 | FCCCN1CCC(=C2c3ccc(Cl)cc3CCc3cccnc32)CC1 | 123 min | 98 min | 1.45 min | 1.47 min | Non-toxic | Non-toxic | Non-toxic | Non-toxic | Non-toxic | Non-toxic | Non-toxic | Non-toxic | 269.4 s | 48.7% | 1.74 g | Activity (Ileum [1]): 54.35%; Activity (Ileum [2]): 62.47%; Activity (Ileum [3]): 9.11 g; Activity (Ileum [4]): 6.58 g
2 | OC1CCC(N2CCC(=C3c4ccc(Cl)cc4CCc4cccnc43)CC2)CC1 (stereo not given) |  |  |  |  |  |  |  |  |  |  |  |  | 222 s | 13% | 2.93 g | 
3 | Clc1ccc2c(c1)CCc1cccnc1C2=C1CCN(C2CCC(Cl)CC2)CC1 (stereo not given) | 103 min | 82 min | 1.62 min | 1.61 min | Non-toxic | Non-toxic | Non-toxic | Non-toxic | Non-toxic | Non-toxic | Non-toxic | Non-toxic | 325.2 s | 61.1% | 1.29 g | Activity (Ileum [20]): 61.39%; Activity (Ileum [21]): 70.61%; Activity (Ileum [22]): 5.59 g; Activity (Ileum [23]): 4.4 g
4 | OCCCN1CCC(=C2c3ccc(Cl)cc3CCc3cccnc32)CC1 | 100 min | 76 min | 1.46 min | 1.54 min | Non-toxic | Non-toxic | Non-toxic | Non-toxic | Non-toxic | Non-toxic | Non-toxic | Non-toxic | 221.9 s | 45.2% | 1.73 g | Activity (Ileum [20]): 58.27%; Activity (Ileum [21]): 67.06%; Activity (Ileum [22]): 6.72 g; Activity (Ileum [23]): 6.04 g
5 | Clc1ccc2c(c1)CCc1cccnc1C2=C1CCNCC1 [DESLORATADINE] |  |  |  |  |  |  |  |  |  |  |  |  |  | 49.1% | 1.67 g | Time (Mus musculus [24]): 93 min; Time (Cavia porcellus [25]): 278.2 s; Time (Mus musculus [26]): 2.23 min
6 | Clc1ccc2c(c1)CCc1cccnc1C2=C1CCN(C2CCCCC2)CC1 |  |  |  |  |  |  |  |  |  |  |  |  | 250.3 s | 29.4% | 2.57 g | 
7 | CN1[C@@H]2CC[C@H]1CC(OC(=O)[C@H](CO)c1ccccc1)C2 (stereo partly drawn) [ENDO-ATROPINE] |  |  |  |  |  |  |  |  |  |  |  |  |  |  |  | Activity (Ileum [27]): 74.9%; Activity (Ileum [28]): 3.47 g
8 | CN(C)CCCN1CCC(=C2c3ccc(Cl)cc3CCc3cccnc32)CC1 |  |  |  |  |  |  |  |  |  |  |  |  | 212.8 s | 30.4% | 2.66 g | 
9 | CCCN1CCC(=C2c3ccc(Cl)cc3CCc3cccnc32)CC1 | 99 min | 76 min | 1.61 min | 1.47 min | Non-toxic | Non-toxic | Non-toxic | Non-toxic | Non-toxic | Non-toxic | Non-toxic | Non-toxic | 255.1 s | 42.5% | 1.8 g | Activity (Ileum [1]): 56.14%; Activity (Ileum [2]): 73.09%; Activity (Ileum [3]): 7.51 g; Activity (Ileum [4]): 4.38 g
10 | NCCCN1CCC(=C2c3ccc(Cl)cc3CCc3cccnc32)CC1 |  |  |  |  |  |  |  |  |  |  |  |  | 182.8 s | 26% | 2.36 g | 
11 | Clc1ccc2c(c1)CCc1cccnc1C2=C1CCN(C2CC=CCC2)CC1 (stereo not given) |  |  |  |  |  |  |  |  |  |  |  |  | 262.7 s | 28.3% | 2.38 g | 
12 | ClCCCN1CCC(=C2c3ccc(Cl)cc3CCc3cccnc32)CC1 | 120 min | 97 min | 1.58 min | 1.48 min | Non-toxic | Non-toxic | Non-toxic | Non-toxic | Non-toxic | Non-toxic | Non-toxic | Non-toxic | 256.9 s | 43% | 1.81 g | Activity (Ileum [2]): 47.21%; Activity (Ileum [20]): 69.51%; Activity (Ileum [4]): 8.56 g; Activity (Ileum [22]): 5.68 g
13 | O=C1c2ccccc2C(=O)N1CCCN1CCC(=C2c3ccc(Cl)cc3CCc3cccnc32)CC1 |  |  |  |  |  |  |  |  |  |  |  |  | 247.9 s | 26.6% | 2.71 g | 
